Data set [1] is described as follows: melting temperature; fluorescence melt of hairpins on a sequencing array, two-state fit, raised by 9.35 °C to match UV melts. The conditions noted are these: sodium 0.088 M. The method in brief:
(§1)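 Folding enthalpy and melting temperature were estimated with bootstrapped two-state fits and combined across four replicates by inverse-variance weighting, with fitted temperatures raised by 9.35 °C to match UV melts. The data were Cy3 fluorescence of library hairpins, with annealed Cy3 and quencher oligos, on a sequenced MiSeq flow cell in 50 mM Na-HEPES pH 8.0, 25 mM NaCl, imaged in 2.5 °C steps up to 60 °C and normalised to pre-quench Cy3 and control constructs.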

A short description of data set [2]: folding enthalpy; higher = less favourable; fluorescence melt of hairpins on a sequencing array, two-state fit. The note with it: sodium 0.088 M. In short, it runs like this:
as §1

Turning to GTGTGTGGAAACGTACAC ((((..(....)..)))), in data set [1], the Tm is 42 °C. In data set [2], the folding enthalpy was -23.5 kcal/mol.

For GTGTTACGAAAGTACCAC (((.(((....))).))), in data set [1], the Tm came to 43.2 °C. Further, the folding enthalpy in data set [2] was -29.4 kcal/mol.

Take GTGTTAGAAATAACAC ((((((....)))))): in data set [1], the Tm stood at 47.1 °C. Besides, the folding enthalpy in data set [2] was -28.6 kcal/mol.

In the case of GTGTTAGGAAACTAGCAC (((.(((....))).))), in data set [1], the Tm was determined as 42.9 °C. Moreover, the folding enthalpy in data set [2] was -31.2 kcal/mol.

Turning to GTGTTCGAAAGAACCCAC ((((((....)))..))), in data set [1], the Tm was 33.1 °C. Moreover, in data set [2], the folding enthalpy was -11.7 kcal/mol.

For GTGTTCGAAAGAATGCAC ((((((....)))..))), the Tm in data set [1] was 33.5 °C. For the same sequence, in data set [2], the folding enthalpy is -19.1 kcal/mol.

With GTGTTCGAAAGAATTCAC ((((((....)))..))), in data set [1], the Tm was found to be 28.8 °C. Further, in data set [2], the folding enthalpy is -10.3 kcal/mol.

Consider GTGTTCGGAAACGAACGC (.(((((....))))).), for which the Tm in data set [1] is 59.6 °C. In addition, the folding enthalpy in data set [2] was -30.3 kcal/mol.

Regarding GTGTTCGGAAACGGATAC ((.(.((....)).).)), in data set [1], the Tm was 33.6 °C. Further, the folding enthalpy in data set [2] was -25.8 kcal/mol.

Turning to GTGTTCTCGAAAGAGCAC (((..(((....)))))), the Tm in data set [1] was found to be 41.8 °C. Besides, in data set [2], the folding enthalpy is -24.7 kcal/mol.

Take GTGTTGCGAAAGCACAC (((.(((....)))))): the Tm in data set [1] is 56.3 °C. In addition, the folding enthalpy in data set [2] is -33.8 kcal/mol.

With GTGTTGCGAAAGCACCAC (((.(((....))).))), the Tm in data set [1] came out at 51.2 °C. Besides, in data set [2], the folding enthalpy is -30.7 kcal/mol.

For the sequence GTGTTGGGAAACCAATAC ((.((((....)))).)), the Tm in data set [1] amounted to 45.7 °C. The folding enthalpy in data set [2] is -41.5 kcal/mol.

GTGTTGGGAAACCAGTAC ((..(((....)))..)): in data set [1], the Tm was 25 °C. Further, the folding enthalpy in data set [2] was -11 kcal/mol.

Regarding GTGTTGGGAAACCGACAC ((((.((....)).)))), the Tm in data set [1] came to 53.6 °C. Further, in data set [2], the folding enthalpy was -45.5 kcal/mol.

For the sequence GTGTTTCGAAAGAACCAC (((.(((....))).))), in data set [1], the Tm stood at 43 °C. Also, in data set [2], the folding enthalpy is -30.7 kcal/mol.

On to GTGTTTGGAAACAAACGC (.(((((....))))).), for which the Tm in data set [1] stood at 51 °C. For the same sequence, the folding enthalpy in data set [2] was -32.3 kcal/mol.

On to GTTAAACGAAAGTTAAC (((.(((....)))))), for which the Tm in data set [1] came to 34.6 °C. The folding enthalpy in data set [2] was -17.2 kcal/mol.

For GTTAAACGAAAGTTCAAC (((.(((....))).))), in data set [1], the Tm came out at 30.3 °C. In addition, the folding enthalpy in data set [2] is -22.6 kcal/mol.

On to GTTAAAGGAAACTTTAGC (.(((((....))))).), for which the Tm in data set [1] turned out to be 27.6 °C. In addition, the folding enthalpy in data set [2] is -20.6 kcal/mol.

Consider GTTAACGAAAGTTACAAC ((((((....)))..))), for which, in data set [1], the Tm was found to be 25.6 °C. Moreover, in data set [2], the folding enthalpy was -12.3 kcal/mol.

Turning to GTTAACGAAAGTTTAAC ((((((....))).))), the Tm in data set [1] was 34.6 °C. The folding enthalpy in data set [2] was -17 kcal/mol.

Take GTTAACGGAAACGTCAAC (((.(((....))).))): in data set [1], the Tm came to 34.2 °C. In data set [2], the folding enthalpy was -15.2 kcal/mol.

Regarding GTTAAGCGAAAGCTGAAC (((.(((....))).))), the Tm in data set [1] was 48.2 °C. Besides, the folding enthalpy in data set [2] is -23.2 kcal/mol.

Regarding GTTAAGGGAAACCTTAAC (((((((....))))))), the Tm in data set [1] is 50.5 °C. Also, the folding enthalpy in data set [2] is -39.2 kcal/mol.

GTTAAGGGAAACCTTGAC ((.((((....)))).)): the Tm in data set [1] amounted to 37.4 °C. Further, the folding enthalpy in data set [2] was -29.3 kcal/mol.

Consider GTTAAGTCGAAAGACAAC (((..(((....)))))), for which, in data set [1], the Tm was 27.8 °C. In addition, in data set [2], the folding enthalpy was -13.4 kcal/mol.

GTTACCGAAAGGTAAAAC ((((((....)))..))): in data set [1], the Tm was determined as 34.7 °C. In data set [2], the folding enthalpy was -13.2 kcal/mol.

Turning to GTTACCGAAAGGTGAAAC ((((((....)))..))), in data set [1], the Tm stood at 27.5 °C. Further, the folding enthalpy in data set [2] was -9.44 kcal/mol.

GTTACCGAAAGGTTAAC ((((((....))).))): in data set [1], the Tm was 41.9 °C. For the same sequence, the folding enthalpy in data set [2] was -15.4 kcal/mol.

Consider GTTACCGGAAACGGTGAC ((.((((....)))).)), for which, in data set [1], the Tm was found to be 51.2 °C. Besides, in data set [2], the folding enthalpy was -30.4 kcal/mol.

Turning to GTTACGACGAAAGTCAAC (((..(((....)))))), the Tm in data set [1] was found to be 25.5 °C. The folding enthalpy in data set [2] was -12.3 kcal/mol.

GTTACGCGAAAGCGAAAC (((.(((....))).))): the Tm in data set [1] worked out at 51.1 °C. In data set [2], the folding enthalpy was -23.5 kcal/mol.

In the case of GTTACTGGAAACGGTAAC (((((.(....).))))), in data set [1], the Tm turned out to be 43.9 °C. The folding enthalpy in data set [2] was -32.2 kcal/mol.

In the case of GTTAGACCGAAAGGTAAC (((..(((....)))))), in data set [1], the Tm was 30.2 °C. Also, the folding enthalpy in data set [2] is -11.2 kcal/mol.

On to GTTAGAGGAAACTCTAAC (((((((....))))))), for which the Tm in data set [1] turned out to be 51.6 °C. Further, the folding enthalpy in data set [2] is -39.7 kcal/mol.

For GTTAGAGGAAACTCTGAC ((.((((....)))).)), the Tm in data set [1] was 37.1 °C. The folding enthalpy in data set [2] is -31.4 kcal/mol.

The values are drawn from the array DNA melting data of Ke et al. (doi:10.1101/2024.01.08.574731).
